Columns and labels:
Estrogen receptor = biological target: T1, Estrogen receptor (Homo sapiens, UniProt P03372); assay: Displacement of […] from estrogen receptor alpha by fluorescence polarization assay
T1 sequence (P03372 whole entry): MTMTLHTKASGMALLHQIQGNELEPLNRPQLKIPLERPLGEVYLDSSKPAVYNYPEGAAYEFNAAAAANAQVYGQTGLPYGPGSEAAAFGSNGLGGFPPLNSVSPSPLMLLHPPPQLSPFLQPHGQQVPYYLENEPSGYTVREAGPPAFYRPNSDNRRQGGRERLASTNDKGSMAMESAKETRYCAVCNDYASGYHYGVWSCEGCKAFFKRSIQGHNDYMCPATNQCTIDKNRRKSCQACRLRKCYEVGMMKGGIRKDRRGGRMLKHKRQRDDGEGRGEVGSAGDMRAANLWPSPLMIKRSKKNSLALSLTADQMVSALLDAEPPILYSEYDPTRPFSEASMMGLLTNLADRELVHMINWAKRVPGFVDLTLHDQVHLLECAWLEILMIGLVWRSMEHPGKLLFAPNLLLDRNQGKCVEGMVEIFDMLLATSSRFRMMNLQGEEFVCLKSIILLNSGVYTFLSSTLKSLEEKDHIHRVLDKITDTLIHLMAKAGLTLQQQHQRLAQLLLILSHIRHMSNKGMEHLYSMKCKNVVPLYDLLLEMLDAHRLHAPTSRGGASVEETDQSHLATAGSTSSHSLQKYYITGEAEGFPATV
Method in brief: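 Fluorescence polarization competition binding: the test compound competes with a fluorescently labelled ligand for binding to the full-length receptor or its ligand-binding domain. IC50 is fitted from the polarization signal with a four-parameter logistic equation. Ki is derived by Cheng–Prusoff, Ki = IC50/(1 + ligand concentration/Kd). Values are means of duplicate experiments.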

Glucocorticoid receptor [1] = biological target: T2, Glucocorticoid receptor (Homo sapiens, UniProt P04150); assay: Transrepression activity at GR in PMA-stimulated human A549 cells assessed as inhibition of AP1 response element-induced luciferase reporter gene activity; assay type: cell-based
T2 sequence (P04150 whole entry): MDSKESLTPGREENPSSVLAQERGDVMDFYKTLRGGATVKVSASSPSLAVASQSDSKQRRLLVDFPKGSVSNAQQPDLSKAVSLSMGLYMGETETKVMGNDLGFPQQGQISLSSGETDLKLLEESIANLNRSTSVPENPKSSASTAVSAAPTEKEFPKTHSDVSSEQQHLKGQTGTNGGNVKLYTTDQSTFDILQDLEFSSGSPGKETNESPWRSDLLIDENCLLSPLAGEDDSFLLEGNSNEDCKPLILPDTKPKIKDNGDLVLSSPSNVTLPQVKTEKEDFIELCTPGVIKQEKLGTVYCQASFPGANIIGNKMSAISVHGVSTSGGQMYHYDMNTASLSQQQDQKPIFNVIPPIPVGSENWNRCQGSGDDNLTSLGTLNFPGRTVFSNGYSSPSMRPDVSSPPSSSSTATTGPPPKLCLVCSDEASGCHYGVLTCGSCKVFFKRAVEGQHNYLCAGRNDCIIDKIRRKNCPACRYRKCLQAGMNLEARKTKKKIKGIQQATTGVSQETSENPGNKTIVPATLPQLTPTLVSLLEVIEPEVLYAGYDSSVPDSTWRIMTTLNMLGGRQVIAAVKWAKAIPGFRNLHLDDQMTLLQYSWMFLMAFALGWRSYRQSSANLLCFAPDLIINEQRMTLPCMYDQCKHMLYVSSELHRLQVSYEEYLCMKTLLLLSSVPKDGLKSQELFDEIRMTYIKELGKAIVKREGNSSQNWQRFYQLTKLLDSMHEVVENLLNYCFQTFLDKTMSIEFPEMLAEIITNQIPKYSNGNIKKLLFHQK

Glucocorticoid receptor [2] = biological target: T2, Glucocorticoid receptor; assay: Displacement of FITC-dexamethasone from human recombinant glucocorticoid receptor alpha by fluorescence polarization assay
Androgen receptor = biological target: T3, Androgen receptor (Homo sapiens, UniProt P10275); assay: Displacement of fluorescently labeled ligand from androgen receptor by fluorescence polarization assay
T3 sequence (P10275 whole entry): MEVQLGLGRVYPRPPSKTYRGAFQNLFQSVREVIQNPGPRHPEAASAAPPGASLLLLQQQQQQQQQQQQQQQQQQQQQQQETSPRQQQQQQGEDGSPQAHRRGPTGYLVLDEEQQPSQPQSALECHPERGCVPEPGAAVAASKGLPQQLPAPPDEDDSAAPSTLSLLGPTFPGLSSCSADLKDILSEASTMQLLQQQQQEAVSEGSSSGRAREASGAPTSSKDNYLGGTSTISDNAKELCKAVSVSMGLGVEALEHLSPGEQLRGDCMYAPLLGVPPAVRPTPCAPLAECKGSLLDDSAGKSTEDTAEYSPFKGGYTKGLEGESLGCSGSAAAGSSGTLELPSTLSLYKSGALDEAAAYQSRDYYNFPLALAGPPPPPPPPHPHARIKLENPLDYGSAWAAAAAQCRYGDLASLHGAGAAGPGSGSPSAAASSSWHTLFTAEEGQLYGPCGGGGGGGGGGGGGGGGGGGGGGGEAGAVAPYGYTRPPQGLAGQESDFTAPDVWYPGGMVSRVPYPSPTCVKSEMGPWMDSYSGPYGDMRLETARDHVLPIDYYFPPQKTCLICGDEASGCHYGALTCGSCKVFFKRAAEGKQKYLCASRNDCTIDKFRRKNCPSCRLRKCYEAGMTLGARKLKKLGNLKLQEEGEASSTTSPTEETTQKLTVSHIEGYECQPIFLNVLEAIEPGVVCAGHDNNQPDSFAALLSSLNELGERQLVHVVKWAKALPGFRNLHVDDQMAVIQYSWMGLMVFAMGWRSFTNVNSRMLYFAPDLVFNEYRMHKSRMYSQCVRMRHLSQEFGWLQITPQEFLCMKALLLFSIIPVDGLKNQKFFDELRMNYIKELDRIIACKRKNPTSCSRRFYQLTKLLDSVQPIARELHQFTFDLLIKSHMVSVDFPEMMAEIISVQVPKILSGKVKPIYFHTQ

| SMILES | Ki (Estrogen receptor) [nM] | EC50 (Glucocorticoid receptor [1]) [nM] | Ki (Glucocorticoid receptor [2]) [nM] | Ki (Androgen receptor) [nM] |
| --- | --- | --- | --- | --- |
| C[C@@]1(C(=O)Nc2nccs2)CC2(C#N)c3ccccc3C1c1ccccc12 | 26300 | 243 | 0.9 | > 10000 |
| C[C@@]1(C(=O)Nc2nccs2)CC2c3ccccc3C1c1ccccc12 | 15000 | 115 | 1.3 | 7400 |
